# Tested on: Leishmania donovani
# Assay: Antiprotozoal activity against promastigotes of Leishmania donovani MHOM/IN/90/GE1F8R after 72 hrs by alamar blue assay
# Assay type: functional, organism-based
# Conditions: not given
# Method in brief: (§1)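 Log-phase promastigotes at 10^6/well in phenol-red-free RPMI 1640. Serum was heat-inactivated FBS at 20% for L. donovani and 10% for L. amazonensis. Cells were exposed to compound serial dilutions with 10% Alamar Blue at 26 °C for 72 h and read at 570 nm with a 630 nm reference. IC50 was taken by linear regression with 95% confidence limits. Three experiments were run in duplicate and analysed by paired two-tailed t-test.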
row,Structure (SMILES),IC50
1,O=C1C=Cc2cccc3cccc1c23 [PERINAPHTHENONE],65.1 µg/mL
2,O=C1C(O)=Cc2cccc3ccc(-c4ccccc4)c1c23,> 100 µg/mL
3,O=C1C=Cc2cccc3ccc(-c4ccccc4)c1c23,> 100 µg/mL
4,COC1=Cc2cccc3ccc(-c4ccc(OC)cc4)c(c23)C1=O,> 100 µg/mL
5,N#Cc1ccc2cccc3c2c1C(=O)C=C3,1.02 µg/mL
6,OC1(c2ccccn2)C=Cc2cccc3ccc(-c4ccccn4)c1c23 (configuration not stated),> 100 µg/mL
7,O=C1C(O)=Cc2c(-c3ccc(O)cc3)ccc3cccc1c23,> 100 µg/mL
8,Oc1ccc2cccc3c2c1C(c1ccco1)C=C3 (configuration not stated),> 100 µg/mL
9,COc1ccc(-c2ccc3cccc4c3c2C(=O)C(O)=C4)cc1,> 100 µg/mL
10,O=C1C(O)=Cc2cccc3ccc(-c4ccc(O)cc4)c1c23,> 100 µg/mL
11,COC1=Cc2cccc3ccc(-c4ccccc4)c(c23)C1=O,29.9 µg/mL
12,COc1ccc(C2=CC(=O)c3cccc4cccc2c34)cc1,> 100 µg/mL
13,COc1ccc(-c2ccc3cccc4c3c2C(=O)C=C4)cc1,> 100 µg/mL
14,O=C1C(O)=Cc2c(-c3ccccc3)ccc3cccc1c23,> 100 µg/mL
15,O=C1C=Cc2cccc3ccc(-c4ccccn4)c1c23,> 100 µg/mL
16,O=C1C=Cc2cccc3ccc(-c4ccco4)c1c23,> 100 µg/mL
17,COC1c2cccc3ccc(-c4ccccc4)c(c23)C(=O)C1O (configuration not stated),> 100 µg/mL
18,Cc1cccc(C)c1-c1ccc2cccc3c2c1C(=O)C=C3,27.8 µg/mL
19,COc1ccc(-c2ccc3cccc4c3c2C(=O)C(O)C4O)cc1 (configuration not stated),> 100 µg/mL
20,O=C1C=Cc2cccc3ccc(-c4cccs4)c1c23,> 100 µg/mL
21,COc1ccc(-c2ccc3cccc4c3c2C=CC4=O)cc1,> 100 µg/mL

# Tested on: not listed separately
# Assay: Cytotoxicity against human MCF7 cells assessed as growth inhibition at 10 uM after 72 hrs by MTT assay
# Assay type: cell-based
# Conditions: not given
# Method in brief: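 MCF-7 cells in DMEM with 10% FBS, plated at 10,000 cells/well. After 72 h, MTT was added at 0.5 mg/mL final for 3 h at 37 °C. Formazan was dissolved in SDS–HCl (20% SDS, 0.02 M HCl) and absorbance read at 570 nm.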
row,Structure (SMILES),"inhibition at 72 h, 10 µM"
1,O=C1C=Cc2cccc3cccc1c23 [PERINAPHTHENONE],0%
2,O=C1C(O)=Cc2cccc3ccc(-c4ccccc4)c1c23,22%
3,O=C1C=Cc2cccc3ccc(-c4ccccc4)c1c23,5%
4,COC1=Cc2cccc3ccc(-c4ccc(OC)cc4)c(c23)C1=O,15%
5,N#Cc1ccc2cccc3c2c1C(=O)C=C3,44%
6,OC1(c2ccccn2)C=Cc2cccc3ccc(-c4ccccn4)c1c23 (configuration not stated),0%
7,O=C1C(O)=Cc2c(-c3ccc(O)cc3)ccc3cccc1c23,12%
8,COc1ccc(-c2ccc3cccc4c3c2C(=O)C(O)=C4)cc1,19%
9,O=C1C(O)=Cc2cccc3ccc(-c4ccc(O)cc4)c1c23,23%
10,COC1=Cc2cccc3ccc(-c4ccccc4)c(c23)C1=O,14%
11,COc1ccc(C2=CC(=O)c3cccc4cccc2c34)cc1,2%
12,COc1ccc(-c2ccc3cccc4c3c2C(=O)C=C4)cc1,13%
13,O=C1C(O)=Cc2c(-c3ccccc3)ccc3cccc1c23,19%
14,O=C1C=Cc2cccc3ccc(-c4ccccn4)c1c23,0%
15,O=C1C=Cc2cccc3ccc(-c4ccco4)c1c23,14%
16,COC1c2cccc3ccc(-c4ccccc4)c(c23)C(=O)C1O (configuration not stated),17%
17,Cc1cccc(C)c1-c1ccc2cccc3c2c1C(=O)C=C3,1%
18,O=C1C=Cc2cccc3ccc(-c4cccs4)c1c23,4%
19,COc1ccc(-c2ccc3cccc4c3c2C=CC4=O)cc1,17%

# Tested on: Trypanosoma cruzi
# Assay: Antiprotozoal activity against epimastigotes of Trypanosoma cruzi Y by alamar blue assay
# Assay type: functional, organism-based
# Conditions: not given
# Method in brief: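 Y-strain epimastigotes grown at 28 °C in LIT medium with 10% (v/v) heat-inactivated FBS. Growth inhibition was measured by the same Alamar Blue colorimetric method used for Leishmania promastigotes.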
row,Structure (SMILES),IC50
1,O=C1C=Cc2cccc3cccc1c23 [PERINAPHTHENONE],2.62 µg/mL
2,O=C1C(O)=Cc2cccc3ccc(-c4ccccc4)c1c23,> 100 µg/mL
3,O=C1C=Cc2cccc3ccc(-c4ccccc4)c1c23,> 100 µg/mL
4,COC1=Cc2cccc3ccc(-c4ccc(OC)cc4)c(c23)C1=O,> 100 µg/mL
5,N#Cc1ccc2cccc3c2c1C(=O)C=C3,> 100 µg/mL
6,OC1(c2ccccn2)C=Cc2cccc3ccc(-c4ccccn4)c1c23 (configuration not stated),> 100 µg/mL
7,O=C1C(O)=Cc2c(-c3ccc(O)cc3)ccc3cccc1c23,> 100 µg/mL
8,Oc1ccc2cccc3c2c1C(c1ccco1)C=C3 (configuration not stated),> 100 µg/mL
9,COc1ccc(-c2ccc3cccc4c3c2C(=O)C(O)=C4)cc1,> 100 µg/mL
10,O=C1C(O)=Cc2cccc3ccc(-c4ccc(O)cc4)c1c23,> 100 µg/mL
11,COC1=Cc2cccc3ccc(-c4ccccc4)c(c23)C1=O,48.3 µg/mL
12,COc1ccc(C2=CC(=O)c3cccc4cccc2c34)cc1,> 100 µg/mL
13,COc1ccc(-c2ccc3cccc4c3c2C(=O)C=C4)cc1,> 100 µg/mL
14,O=C1C(O)=Cc2c(-c3ccccc3)ccc3cccc1c23,> 100 µg/mL
15,O=C1C=Cc2cccc3ccc(-c4ccccn4)c1c23,> 100 µg/mL
16,O=C1C=Cc2cccc3ccc(-c4ccco4)c1c23,> 100 µg/mL
17,COC1c2cccc3ccc(-c4ccccc4)c(c23)C(=O)C1O (configuration not stated),> 100 µg/mL
18,Cc1cccc(C)c1-c1ccc2cccc3c2c1C(=O)C=C3,49.8 µg/mL
19,COc1ccc(-c2ccc3cccc4c3c2C(=O)C(O)C4O)cc1 (configuration not stated),> 100 µg/mL
20,O=C1C=Cc2cccc3ccc(-c4cccs4)c1c23,> 100 µg/mL
21,COc1ccc(-c2ccc3cccc4c3c2C=CC4=O)cc1,11.4 µg/mL

# Tested on: Leishmania amazonensis
# Assay: Antiprotozoal activity against promastigotes of Leishmania amazonensis MHOM/ BR/77/LTB0016 after 72 hrs by alamar blue assay
# Assay type: functional, organism-based
# Conditions: MHOM/ BR/77/LTB0016, 72 h
# Method in brief: as §1
row,Structure (SMILES),IC50
1,O=C1C=Cc2cccc3cccc1c23 [PERINAPHTHENONE],27.3 µg/mL
2,O=C1C(O)=Cc2cccc3ccc(-c4ccccc4)c1c23,> 100 µg/mL
3,O=C1C=Cc2cccc3ccc(-c4ccccc4)c1c23,> 100 µg/mL
4,COC1=Cc2cccc3ccc(-c4ccc(OC)cc4)c(c23)C1=O,> 100 µg/mL
5,N#Cc1ccc2cccc3c2c1C(=O)C=C3,3.73 µg/mL
6,OC1(c2ccccn2)C=Cc2cccc3ccc(-c4ccccn4)c1c23 (configuration not stated),> 100 µg/mL
7,O=C1C(O)=Cc2c(-c3ccc(O)cc3)ccc3cccc1c23,> 100 µg/mL
8,Oc1ccc2cccc3c2c1C(c1ccco1)C=C3 (configuration not stated),> 100 µg/mL
9,COc1ccc(-c2ccc3cccc4c3c2C(=O)C(O)=C4)cc1,> 100 µg/mL
10,O=C1C(O)=Cc2cccc3ccc(-c4ccc(O)cc4)c1c23,> 100 µg/mL
11,COC1=Cc2cccc3ccc(-c4ccccc4)c(c23)C1=O,9.04 µg/mL
12,COc1ccc(C2=CC(=O)c3cccc4cccc2c34)cc1,> 100 µg/mL
13,COc1ccc(-c2ccc3cccc4c3c2C(=O)C=C4)cc1,0.83 µg/mL
14,O=C1C(O)=Cc2c(-c3ccccc3)ccc3cccc1c23,> 100 µg/mL
15,O=C1C=Cc2cccc3ccc(-c4ccccn4)c1c23,53.2 µg/mL
16,O=C1C=Cc2cccc3ccc(-c4ccco4)c1c23,8.39 µg/mL
17,COC1c2cccc3ccc(-c4ccccc4)c(c23)C(=O)C1O (configuration not stated),> 100 µg/mL
18,Cc1cccc(C)c1-c1ccc2cccc3c2c1C(=O)C=C3,42.8 µg/mL
19,COc1ccc(-c2ccc3cccc4c3c2C(=O)C(O)C4O)cc1 (configuration not stated),> 100 µg/mL
20,O=C1C=Cc2cccc3ccc(-c4cccs4)c1c23,14.5 µg/mL
21,COc1ccc(-c2ccc3cccc4c3c2C=CC4=O)cc1,4.43 µg/mL

# Source: ChEMBL document CHEMBL1165954, “Synthesis and in vitro antiprotozoal evaluation of substituted phenalenone analogues” (Bioorg Med Chem, 2010)
